Assay results: ChEMBL document CHEMBL1156795, “Rational design of 5-phenyl-3-isoxazolecarboxylic acid ethyl esters as growth inhibitors of Mycobacterium tuberculosis. a potent and selective series for further drug development” (J Med Chem, 2010)
Values after ≈ are worked out from the molar mass of the structure shown.

Assays:
Assay type in all cases: functional
[1] = system: Mycobacterium tuberculosis; assay: Antimycobacterial activity against rifampin-resistant Mycobacterium tuberculosis H37Rv after 16 to 24 hrs by microplate alamar
Outline: (§1)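 MIC by MABA against Mtb strains resistant to isoniazid, rifampin or streptomycin. Values are averages of two to three independent experiments.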

[2] = system: Mycobacterium tuberculosis; assay: Antimycobacterial activity against isoniazid-resistant Mycobacterium tuberculosis H37Rv after 16 to 24 hrs by microplate alamar; outline: as §1
[3] = system: Mycobacterium tuberculosis; assay: Antimycobacterial activity against streptomycin-resistant Mycobacterium tuberculosis H37Rv after 16 to 24 hrs by microplate alamar; outline: as §1

SMILES | MIC [1] | MIC [2] | MIC [3]
CCOC(=O)c1cc(-c2cccc(OCc3c(F)cccc3F)c2)on1 | 1 µM (≈ 0.359 µg/mL) | 1.1 µM (≈ 0.395 µg/mL) | 1.1 µM (≈ 0.395 µg/mL)
CCOC(=O)c1cc(-c2cccc(OCc3cc(F)ccc3F)c2)on1 | 1 µM (≈ 0.359 µg/mL) | 1 µM (≈ 0.359 µg/mL) | 1.2 µM (≈ 0.431 µg/mL)
CCOC(=O)c1cc(-c2cccc(OCc3cccc(C(F)(F)F)c3)c2)on1 | 1 µM (≈ 0.391 µg/mL) | 0.9 µM (≈ 0.352 µg/mL) | 0.9 µM (≈ 0.352 µg/mL)
CCOC(=O)c1cc(-c2cccc(OCc3cccc(F)c3F)c2)on1 | 1 µM (≈ 0.359 µg/mL) | 1 µM (≈ 0.359 µg/mL) | 1 µM (≈ 0.359 µg/mL)
NNC(=O)c1ccncc1 [ISONIAZID] | 0.4 µM (≈ 0.0549 µg/mL) | > 128 µM | 0.5 µM (≈ 0.0686 µg/mL)
CN[C@@H]1[C@H](O[C@H]2[C@H](O[C@H]3[C@H](O)[C@@H](O)[C@H](N=C(N)N)[C@@H](O)[C@@H]3N=C(N)N)O[C@@H](C)[C@]2(O)C=O)O[C@@H](CO)[C@H](O)[C@H]1O [STREPTOMYCIN] | 0.2 µM (≈ 0.116 µg/mL) | 0.4 µM (≈ 0.233 µg/mL) | > 32 µM
CCOC(=O)c1cc(-c2cccc(OCc3cccc(C(F)(F)F)c3F)c2)on1 | 1 µM (≈ 0.409 µg/mL) | 0.9 µM (≈ 0.368 µg/mL) | 1 µM (≈ 0.409 µg/mL)
CCOC(=O)c1cc(-c2cccc(OCc3ccccc3Cl)c2)on1 | 1 µM (≈ 0.358 µg/mL) | 1 µM (≈ 0.358 µg/mL) | 1 µM (≈ 0.358 µg/mL)
CCOC(=O)c1cc(-c2cccc(OCc3cccc(Br)c3)c2)on1 | 1 µM (≈ 0.402 µg/mL) | 1 µM (≈ 0.402 µg/mL) | 1 µM (≈ 0.402 µg/mL)
CO[C@H]1/C=C/O[C@@]2(C)Oc3c(C)c(O)c4c(O)c(c(/C=N/N5CCN(C)CC5)c(O)c4c3C2=O)NC(=O)/C(C)=C\C=C\[C@H](C)[C@H](O)[C@@H](C)[C@@H](O)[C@@H](C)[C@H](OC(C)=O)[C@@H]1C [RIFAMPIN] | > 32 µM | > 0.1 µM | > 0.1 µM
